The nature of test [1]: inhibitors of TNFa-induced NFkB p65 translocation, primary screen, imaging, HUVEC, MLSMR starter and 10KST1 sets (AID 438;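 active = inhibition above 20% together with a positive visual image hit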;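 also: compound added about 3h40 before a 20 min TNFalpha stimulation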;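 as to inhibition: signal is the nuclear over cytoplasmic p65 intensity ratio per well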). As to conditions: HUVEC TNFa-induced p65 nuclear translocation; cell count: measured here: nuclei count (cytotoxicity indicator), at 2.08 µM; inhibition: at 2 µM, stronger effect = higher value, 0% TNFa-plus-vehicle, 100% no-TNFa wells.
Test [2] is described as follows: inhibitors of E-selectin induction by TNFa, primary screen, imaging, HUVEC, immunofluorescence, MLSMR starter and 10KST1 sets (AID 487;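 active = visually confirmed hit in the image check and inhibition above 20%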;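 as to inhibition: signal is fraction of cell area covered by stained E-selectin grains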;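 as to nuclei count: 100% = median nuclei count of all wells on the same plate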). As to conditions: HUVEC TNFalpha-induced E-selectin immunofluorescence imaging, at 2 µM; inhibition: stronger effect = higher value; nuclei count: measured here: cell number, toxicity.
Test [3] can be described thus: DUSP6 inhibitors restoring Erk phosphorylation by chemical complementation, primary imaging in DUSP6-transfected HeLa (AID 609).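 As to inhibition: phospho-Erk level distribution per well compared with pooled transfected vehicle control wells.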 As to conditions: HeLa MKP-3 transfected, phospho-Erk imaging KS statistic, at 10 µM, cells stimulated with TPA for 15 min.
Test [4] addresses Dual specificity protein phosphatase 6 (Homo sapiens) (UniProt Q16828). The description is as above. As to conditions: HeLa MKP-3 transfected, phospho-Erk imaging KS statistic; at 10 µM; stronger effect = higher value; cells stimulated with TPA for 15 min.
Test [5] addresses Voltage-gated potassium channel subunit beta-2 (Rattus norvegicus) (UniProt P62483). The test is described as follows: KvBeta enzyme negative modulators, primary screen, biochemical, NADPH fluorescence (AID 622;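 active = fluorescence slope higher than the sample average by over 3 SD, cut at about -0.22 in these data, passing the limit was not always enough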;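 also: slope of raw intensity against log time taken from 70 to 1610 s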). As to conditions: recombinant KvBeta, 4-cyanobenzaldehyde reduction, at 10 µM, stronger effect = higher value.
The target is the same in test [6]. The test is described as follows: KvBeta positive modulators, primary screen, biochemical, NADPH fluorescence (AID 623;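 active = NADPH fluorescence slope more negative than the mean of all samples by about 3 SD, 99.7% confidence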;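 also: fluorescence intensity change per second fitted from 20 to 320 s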). As to conditions: Recombinant KvBeta, NADPH fluorescence decrease slope, 10 min; at 10 µM; stronger effect = lower value.
The target of test [7] is Muscarinic acetylcholine receptor M4 (Homo sapiens) (UniProt P08173). Nature of the test: compounds altering M4/GIRK thallium flux, either direction, primary screen, M4 allosteric agonist project, cell-based, HEK293 M4/GIRK, BTC-AM (AID 625;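 active = fluorescence slope after compound addition differing from the mean of all tested samples at 99.7% confidence, mostly higher but some lower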;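 also: thallium influx through GIRK channels coupled to M4 in HEK293 cells with BTC-AM dye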). As to conditions: at 10 µM, actives lie on both sides. A digest of the protocol:
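assay system = HEK293 cells with M4 receptor and GIRK channels | medium = pH 7.3 thallium assay buffer | doses = 10 µM final, single point | timing = cells overnight at 37 °C, BTC-AM loading 1 h, reads 2 min total | signal = BTC-AM fluorescence, 1 Hz kinetic reads | read-out = post-addition slope, 15–24 s, of baseline-normalized fluorescence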

Test [8] is described as follows: inhibitors of larval lipid processing in zebrafish, primary screen, whole organism, PED6 fluorescence, gall bladder and intestine (AID 686;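 active = a full or partial loss of lipid-probe fluorescence in the fish gall bladder, intestine or both, judged by eye; inactive = no fluorescence loss, or compound toxic to the fish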;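 also: larvae 5 to 7 days old with five fish per well; signal comes from phospholipase A2 cleavage of quenched PED6 carried via bile; overnight exposure to compound and PED6 before scoring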). Particulars: Zebrafish larvae PED6 lipid processing, fluorescence scoring; screened at 20 µM (by protocol). A digest of the protocol:
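Also added: quenched phospholipase substrate PED6, 100 nM final, ingested by larvae; System: zebrafish larvae, 5-7 d; Quantity: 5 larvae per well; Compound: 20 µM single dose; Schedule: overnight compound and PED6 incubation; Read-out: visual per-well fluorescence inhibition score; Measured by: By-eye fluorescence microscopy; Medium: E3.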

Test [9] is described as follows: inhibitors of Chlamydomonas gravitaxis, primary screen, whole organism, Chlamydomonas reinhardtii, WT vs cilia-less mutant, absorbance, 96-well (AID 463189;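 active = inhibition at or above 50% relative to wild type and mutant plate controls; inactive = inhibition below 50%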;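 also: 0% = wild type cc124 cells in DMSO and 100% = ciliumless bld1 mutant cells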). As to conditions: OD600 absorbance, 2 days, at 10 µM, stronger effect = higher value.
Where [10] appears, read: measured here: cell density z-score.
[11] abbreviates: measured here: nuclear c-Myc green intensity z-score.
The mark [12] stands for this setting: measured here: nuclear pErk red intensity z-score, stronger effect = higher value.

Calls of active or inactive are those of the source.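 The calls were made as follows, unless noted: active = compounds giving at least 50% inhibition in the cell-based MKP-3 phosphatase rescue imaging test; inactive = the rest.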

As usually defined, the inhibition is the change of the read-out against control, counted positive when it falls.

Voltage-gated potassium channel subunit beta-2 (Rattus norvegicus), sequence (P62483 whole entry, looked up): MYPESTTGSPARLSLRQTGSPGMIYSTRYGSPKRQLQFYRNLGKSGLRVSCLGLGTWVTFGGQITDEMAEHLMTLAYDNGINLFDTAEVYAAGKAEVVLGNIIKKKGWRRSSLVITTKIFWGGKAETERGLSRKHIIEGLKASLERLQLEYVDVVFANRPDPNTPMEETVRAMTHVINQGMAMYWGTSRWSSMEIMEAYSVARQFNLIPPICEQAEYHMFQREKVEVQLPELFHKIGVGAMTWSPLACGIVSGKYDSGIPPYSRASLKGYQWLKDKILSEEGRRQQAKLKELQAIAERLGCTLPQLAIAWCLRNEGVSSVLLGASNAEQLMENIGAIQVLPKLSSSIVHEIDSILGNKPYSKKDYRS
Dual specificity protein phosphatase 6 (Homo sapiens), sequence (Q16828 whole entry, looked up): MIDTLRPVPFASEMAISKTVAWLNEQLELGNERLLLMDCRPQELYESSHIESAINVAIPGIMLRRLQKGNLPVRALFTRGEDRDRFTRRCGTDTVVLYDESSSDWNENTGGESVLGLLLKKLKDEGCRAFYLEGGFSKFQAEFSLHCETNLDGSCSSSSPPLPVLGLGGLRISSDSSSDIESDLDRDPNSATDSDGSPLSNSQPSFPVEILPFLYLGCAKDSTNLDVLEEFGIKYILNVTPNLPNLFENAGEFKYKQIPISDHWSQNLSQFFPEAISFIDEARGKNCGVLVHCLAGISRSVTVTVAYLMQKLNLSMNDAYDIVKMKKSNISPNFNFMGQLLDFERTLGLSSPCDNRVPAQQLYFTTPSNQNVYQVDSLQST
Muscarinic acetylcholine receptor M4 (Homo sapiens), sequence (P08173 whole entry, looked up): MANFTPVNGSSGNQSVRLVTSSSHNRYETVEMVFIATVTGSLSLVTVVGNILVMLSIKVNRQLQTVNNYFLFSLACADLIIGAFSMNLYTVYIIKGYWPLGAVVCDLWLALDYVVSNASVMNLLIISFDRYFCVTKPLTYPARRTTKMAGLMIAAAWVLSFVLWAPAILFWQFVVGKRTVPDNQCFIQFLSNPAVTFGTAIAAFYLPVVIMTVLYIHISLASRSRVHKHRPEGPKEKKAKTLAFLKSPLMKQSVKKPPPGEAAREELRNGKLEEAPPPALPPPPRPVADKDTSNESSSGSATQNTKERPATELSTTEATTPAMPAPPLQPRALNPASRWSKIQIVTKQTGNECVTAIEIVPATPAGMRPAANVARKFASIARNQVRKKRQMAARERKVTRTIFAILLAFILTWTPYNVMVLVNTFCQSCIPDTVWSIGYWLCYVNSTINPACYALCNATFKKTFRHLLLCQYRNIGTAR

With `CCn1nc(NC(=O)c2ccco2)c2cc3ccccc3nc21`, the cell count in test [1] stood at 700. Also, the inhibition is -11.3% (inactive) in [1], -20.2% (inactive) in test [2], -6.48% (inactive) in [4] and -8.58% (inactive) in test [9]. Further, the nuclei count in test [2] amounted to 168%. The z-score in test [3] (setting [10]) was -0.0808; in test [3] (setting [11]), 0.362; in [3] (setting [12]), -0.0698. In addition, the fluorescence slope in test [5] is -0.404 (inactive); in test [7], 0.0055 (inactive). Also, the NADPH fluorescence slope in test [6] was -4.1e-05 (inactive). For the same compound, the compound was classed as inactive in [8].
`CC12CN3CC(C)(CN(C1)C3c1ccc(Br)cc1O)C2` (centres undefined): the cell count in [1] is 576. Also, the inhibition in test [1] was -3% (inactive); in test [2] it was -162% (inactive); in [4] it was 5.42% (inactive); in test [9], 4.37% (inactive). The compound further gave a nuclei count in [2] of 138%. Further, the z-score is 0.885 in test [3] (setting [10]), -1.75 in test [3] (setting [11]) and -1.65 in [3] (setting [12]). The fluorescence slope in test [5] is -0.472 (inactive); in [7], 0.00399 (inactive). Besides, the NADPH fluorescence slope in [6] was -8.8e-05 (inactive). Further, in [8], the outcome was inactive.
Take `COc1ccc(CSc2nnc3n(C)c(=O)c4c5c(sc4n23)CCCC5)cc1`: the cell count in test [1] came to 563. Also, the inhibition in [1] is -1.3% (inactive); in [2], -140% (inactive); in test [4], 17.8% (inactive); in [9], 1.97% (inactive). The compound further had a nuclei count in test [2] of 184%. The z-score was 0.888 in test [3] (setting [10]), -0.948 in test [3] (setting [11]) and -1.27 in [3] (setting [12]). In addition, the fluorescence slope in test [5] is -0.41 (inactive); in test [7], 0.00522 (inactive). The NADPH fluorescence slope in test [6] is -1.6e-05 (inactive). The compound was called inactive in [8].
With `CCOc1cccc(N2C(=O)CC(N(CCc3ccc(OC)c(OC)c3)C(=O)CC)C2=O)c1` (centres undefined), in test [1], the cell count stood at 586. Further, the inhibition in test [1] was -0.6% (inactive); in test [2] it was 2.4% (inactive); in test [4] it was -7.67% (inactive); in test [9], -0.122% (inactive). In test [2], this compound registered a nuclei count of 120%. Moreover, the values for the z-score in test [3] (setting [10]), in [3] (setting [11]) and in [3] (setting [12]) were -0.772, 0.365 and -1.41, respectively. The fluorescence slope in [5] is -0.453 (inactive); in test [7] it was 0.00547 (inactive). The NADPH fluorescence slope in test [6] was -1.2e-05 (inactive). Moreover, the result in test [8] was inactive.
With `CCN(CC)CCN1C(=O)C(=O)/C(=C(/O)c2ccc(OC)cc2)C1c1ccco1` (centres undefined), the cell count in test [1] was determined as 710. The inhibition in [1] was -1.4% (inactive); in test [2], 4.1% (inactive); in test [4], -7.67% (inactive); in test [9], 5.19% (inactive). The nuclei count in [2] came to 163%. The z-score in test [3] (setting [10]) is 0.167; in [3] (setting [11]), 0.629; in test [3] (setting [12]), 0.173. Besides, the values for the fluorescence slope in test [5] and in test [7] were -0.496 (inactive) and 0.00632 (inactive), respectively. The NADPH fluorescence slope in [6] is -6.6e-05 (inactive). Further, the call in [8] was inactive.
Consider `COc1ccc(C(=O)c2ccc(N3CCOCC3)cc2)c(OC)c1`, for which the cell count in [1] was found to be 624. Moreover, the inhibition in test [1] is -6.6% (inactive); in [2] it was -21.8% (inactive); in test [4], 5.95% (inactive); in test [9], -11.4% (inactive). In [2], this compound came in with a nuclei count of 99.4%. Further, the z-score is -2.58 in test [3] (setting [10]), 0.925 in test [3] (setting [11]) and 1.09 in [3] (setting [12]). Moreover, the fluorescence slope in test [5] was -0.488 (inactive); in test [7], 0.00684 (inactive). The NADPH fluorescence slope in test [6] was -6.2e-05 (inactive). The compound was classed as inactive in [8].
With `O=C1C=C(O)CC(c2ccc(Cl)c(Cl)c2)C1` (centres undefined), the cell count in test [1] worked out at 606. Further, the inhibition in test [1] is 4.8% (inactive); in test [2], -56.5% (inactive); in test [4] it was 14.7% (inactive); in [9], -8.94% (inactive). This compound also had a nuclei count in test [2] of 115%. In addition, the z-score is 0.34 in test [3] (setting [10]), 0.0724 in test [3] (setting [11]) and 0.952 in test [3] (setting [12]). Moreover, the values for the fluorescence slope in [5] and in test [7] were -0.41 (inactive) and 0.00481 (inactive), respectively. The NADPH fluorescence slope in test [6] is -4.9e-05 (inactive). Further, the compound was classed as inactive in [8].
For `COc1ccc(CC(=O)Nc2cccc(-c3nnc(-c4ccco4)o3)c2)cc1`, in test [1], the cell count turned out to be 671. In addition, the inhibition was -0.9% (inactive) in test [1], 6.2% (inactive) in test [2], -15.1% (inactive) in [4] and 0.83% (inactive) in [9]. Besides, the nuclei count in test [2] amounted to 177%. Also, the values for the z-score in test [3] (setting [10]), in [3] (setting [11]) and in [3] (setting [12]) were -0.286, 1.67 and 1.63, respectively. In addition, the fluorescence slope in test [5] is -0.475 (inactive); in test [7], 0.00587 (inactive). The NADPH fluorescence slope in [6] was -8e-05 (inactive). In test [8], the compound was called inactive.
Take `Cc1ccc(CNc2oc(COc3ccccc3Cl)nc2C#N)cc1`: the cell count in test [1] was 402. Besides, the inhibition in test [1] was -2.8% (inactive); in test [2], -40.3% (inactive); in test [4], 4.37% (inactive); in test [9], 28.6% (inactive). Moreover, in test [2], the nuclei count is 82.6%. The z-score in [3] (setting [10]) is -0.405; in test [3] (setting [11]), -0.319; in test [3] (setting [12]), -0.994. Besides, the fluorescence slope was -0.387 (inactive) in test [5] and 0.00728 (inactive) in test [7]. Besides, in test [6], the NADPH fluorescence slope was 2.1e-06 (inactive). Further, the compound was called inactive in test [8].
With `Cn1c(Cn2cnc3ccccc32)nc2ccccc21`, in test [1], the cell count is 543. The inhibition in test [1] was 0.2% (inactive); in test [2] it was 22% (inactive); in test [4], -3.95% (inactive); in [9], 23% (inactive). Besides, the nuclei count in [2] worked out at 78.7%. The values for the z-score in test [3] (setting [10]), in test [3] (setting [11]) and in test [3] (setting [12]) were 1.23, -0.835 and -0.272, respectively. Besides, the fluorescence slope is -0.431 (inactive) in test [5] and 0.00479 (inactive) in test [7]. Moreover, in test [6], the NADPH fluorescence slope is 9.8e-06 (inactive). For the same compound, the call in [8] was inactive.
As for `COc1ccc(C(=O)Nc2ccccc2N2CCOCC2)cc1Br`, the cell count in test [1] was determined as 522. In addition, the inhibition was -7.6% (inactive) in test [1], -11.8% (inactive) in test [2], 37.7% (inactive) in test [4] and 10.5% (inactive) in [9]. In [2], this compound displayed a nuclei count of 153%. In addition, the z-score in [3] (setting [10]) is 2.22; in test [3] (setting [11]), -2.31; in test [3] (setting [12]) it was -0.121. Also, the fluorescence slope is -0.351 (inactive) in [5] and 0.00733 (inactive) in test [7]. Moreover, the NADPH fluorescence slope in test [6] was -9.8e-06 (inactive). Moreover, in test [8], the result was inactive.
`COc1cc(=O)[nH]c(=O)n1CC(=O)c1ccccc1`: the cell count in test [1] amounted to 719. In addition, the inhibition in [1] was -7.7% (inactive); in test [2] it was -4.5% (inactive); in test [4], -2.09% (inactive); in test [9] it was -0.879% (inactive). In test [2], this compound came in with a nuclei count of 160%. Further, the z-score is -0.792 in test [3] (setting [10]), 1.02 in [3] (setting [11]) and 1.07 in [3] (setting [12]). For the same compound, the fluorescence slope is -0.452 (inactive) in [5] and 0.00585 (inactive) in test [7]. The NADPH fluorescence slope in test [6] is -3.7e-05 (inactive). Further, the outcome in [8] was inactive.
Turning to `Brc1ccc(-c2cnnc(N3CCCC3)n2)cc1`, the cell count in [1] was 399. The inhibition in test [1] is -2.1% (inactive); in [2], -57.7% (inactive); in [4], -0.608% (inactive); in [9] it was 42.9% (inactive). Further, the nuclei count in [2] stood at 130%. The z-score in test [3] (setting [10]) was -1.38; in test [3] (setting [11]) it was 0.891; in test [3] (setting [12]), -0.195. Also, the fluorescence slope was -0.415 (inactive) in test [5] and 0.005 (inactive) in test [7]. For the same compound, the NADPH fluorescence slope in test [6] was -1.2e-05 (inactive). In addition, the outcome in test [8] was inactive.

(Values after PubChem BioAssay.)
